Key:
Caco-2 [1] = assay: Apparent permeability from basolateral to apical side in human Caco2 cells in low glucose medium at 50 uM at pH 7.4 by HPLC-DAD analysis; assay type: ADME, cell-based; settings: caco-2, pH 7.4, 50 µM
Caco-2 [2] = assay: Cytotoxicity against human Caco2 cells at 50 to 200 uM relative to control; assay type: cell-based; settings: caco-2, 200 µM
In short: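 Toxicity judged from TEER of Caco-2 monolayers, measured with an epithelial voltohmmeter before and after exposure. Compared against control monolayers in transport medium without compound.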

Caco-2 [3] = assay: Apparent permeability from apical to basolateral side in human Caco2 cells in glucose rich medium at 50 to 100 uM at pH 7.4 by HPLC-DAD analysis; settings: caco-2, pH 7.4, 100 µM
Caco-2 [4] = assay: Apparent permeability from apical to basolateral side in human Caco2 cells in low glucose medium at 50 uM at pH 7.4 by HPLC-DAD analysis; assay type: ADME, cell-based; settings: caco-2, pH 7.4, 50 µM
Caco-2 [5] = assay: Apparent permeability from apical to basolateral side in human Caco2 cells in glucose free medium at 50 uM at pH 6.0 in apical side and pH 7.4 at basolateral side by HPLC-DAD analysis; assay type: ADME, cell-based; settings: caco-2, pH 6, 50 µM
[6] = Stability of the compound at 25 degC by HPLC-DAD analysis; assay type: physicochemical
Caco-2 [7] = assay: Apparent permeability from apical to basolateral side in human Caco2 cells in glucose rich medium at 50 to 100 uM at pH 7.4 by HPLC-DAD analysis; assay type: ADME, cell-based; settings: caco-2, pH 7.4, 100 µM
Caco-2 [8] = assay: Apparent permeability from basolateral to apical side in human Caco2 cells in glucose free medium at 50 uM at pH 6.0 in apical side and pH 7.4 at basolateral side by HPLC-DAD analysis; assay type: ADME, cell-based; settings: caco-2, pH 6, 50 µM
Caco-2 [9] = assay: Apparent permeability from basolateral to apical side in human Caco2 cells in HBSS medium at 50 uM by HPLC-DAD analysis; assay type: ADME, cell-based; settings: caco-2, 50 µM
Caco-2 [10] = assay: Apparent permeability from apical to basolateral side in human Caco2 cells in glucose free medium at 50 uM at pH 7.4 by HPLC-DAD analysis; assay type: ADME, cell-based; settings: caco-2, pH 7.4, 50 µM
Caco-2 [11] = assay: Apparent permeability from basolateral to apical side in human Caco2 cells in glucose free medium at 50 uM at pH 7.4 by HPLC-DAD analysis; assay type: ADME, cell-based; settings: caco-2, pH 7.4, 50 µM
Caco-2 [12] = assay: Apparent permeability from apical to basolateral side in human Caco2 cells in HBSS medium at 50 uM by HPLC-DAD analysis; assay type: ADME, cell-based; settings: caco-2, 50 µM
Caco-2 [13] = assay: Apparent permeability from basolateral to apical side in human Caco2 cells in glucose rich medium at 50 to 100 uM at pH 7.4 by HPLC-DAD analysis; assay type: ADME, cell-based; settings: caco-2, pH 7.4, 100 µM
[14] = Lipophilicity, log P of the compound by micellar chromatography; assay type: physicochemical
[15] = Efflux ratio of apparent permeability from basolateral to apical side to apical to basolateral side in human Caco2 cells at 50 uM at pH 7.4 by HPLC-DAD analysis; assay type: ADME, cell-based; settings: Caco-2, pH 7.4
In short: (§1)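 Glucose-rich transport medium (25 mM glucose), pH 7.4 in both apical and basolateral compartments, donor concentration 25 or 50 μM. Papp = (ΔQ/Δt)/(A·C0), from the linear appearance rate on the receiver side. Ratios are calculated as Papp A→B/Papp B→A and Papp B→A/Papp A→B.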

[16] = Efflux ratio of apparent permeability from basolateral to apical side to apical to basolateral side in human Caco2 cells at 25 uM at pH 7.4 by HPLC-DAD analysis; assay type: ADME, cell-based; settings: Caco-2, pH 7.4; in short: as §1
Caco-2 [17] = assay: Efflux ratio of apparent permeability from apical to basolateral side to basolateral to apical side in human Caco2 cells at 50 uM at pH 7.4 by HPLC-DAD analysis; assay type: ADME, cell-based; settings: caco-2, pH 7.4, 50 µM; in short: as §1
[18] = Apparent permeability from apical to basolateral side in human Caco2 cells at 25 uM at pH 7.4 after 30 mins by HPLC-DAD analysis; assay type: ADME, cell-based; settings: Caco-2, pH 7.4
[19] = Apparent permeability from basolateral to apical side in human Caco2 cells at 25 uM at pH 7.4 by HPLC-DAD analysis; assay type: ADME, cell-based; settings: Caco-2, pH 7.4
[20] = Apparent permeability from apical to basolateral side in human Caco2 cells at 50 uM at pH 7.4 after 30 mins by HPLC-DAD analysis; assay type: ADME, cell-based; settings: Caco-2, pH 7.4
[21] = Apparent permeability from basolateral to apical side in human Caco2 cells at 50 uM at pH 7.4 by HPLC-DAD analysis; assay type: ADME, cell-based; settings: Caco-2, pH 7.4
Caco-2 [22] = assay: Efflux ratio of apparent permeability from apical to basolateral side to basolateral to apical side in human Caco2 cells at 25 uM at pH 7.4 by HPLC-DAD analysis; assay type: ADME, cell-based; settings: caco-2, pH 7.4, 25 µM; in short: as §1
Caco-2 [23] = assay: Apparent permeability from basolateral to apical side in human Caco2 cells in glucose free medium at 25 uM at pH 6.0 in apical side and pH 7.4 at basolateral side by HPLC-DAD analysis; assay type: ADME, cell-based; settings: caco-2, pH 6, 25 µM
Caco-2 [24] = assay: Cellular uptake in human Caco2 cells; assay type: ADME, cell-based
Caco-2 [25] = assay: Apparent permeability from apical to basolateral side in human Caco2 cells in glucose free medium at 25 uM at pH 6.0 in apical side and pH 7.4 at basolateral side by HPLC-DAD analysis; assay type: ADME, cell-based; settings: caco-2, pH 6, 25 µM

In the case of `O=c1cc(-c2ccc(O)cc2)oc2c([C@@H]3O[C@H](CO)[C@@H](O)[C@H](O)[C@H]3O)c(O)c([C@@H]3O[C@H](CO)[C@@H](O)[C@H](O)[C@H]3O)c(O)c12`, the permeability (Caco-2 [1]) was “impermeable”, the Activity (Caco-2 [2]) was “Non-toxic” and the permeability (Caco-2 [3]) was “impermeable”. For the same compound, the permeability (Caco-2 [4]) was “impermeable”, the permeability (Caco-2 [5]) was “impermeable” and the Stability [6] was 99%. For the same compound, the permeability (Caco-2 [7]) was “impermeable”, the permeability (Caco-2 [8]) was “impermeable” and the permeability (Caco-2 [9]) was “impermeable”. For the same compound, the permeability (Caco-2 [10]) was “impermeable”, the permeability (Caco-2 [11]) was “impermeable” and the permeability (Caco-2 [12]) was “impermeable”. For the same compound, the permeability (Caco-2 [13]) was “impermeable” and the logP [14] was -4.31.

With `C=C1CC/C=C(/C(=O)O)C[C@H](O)[C@@H]2[C@@H]1CC2(C)C` the Activity (Caco-2 [2]) was “Non-toxic”, the efflux ratio at 50 µM [15] was 1.02 and the efflux ratio at 25 µM [16] was 0.94. The Stability [6] was 98%, the Ratio (Caco-2 [17]) was 0.97 and the Papp A→B at 0.5 h, 25 µM [18] was 4.68 ×10⁻⁶ cm/s. For the same compound, the Papp B→A at 25 µM [19] was 4.41 ×10⁻⁶ cm/s, the Papp A→B at 0.5 h, 50 µM [20] was 4.07 ×10⁻⁶ cm/s and the Papp B→A at 50 µM [21] was 4.17 ×10⁻⁶ cm/s. It also gave a Ratio (Caco-2 [22]) of 1.06.

For `O=c1cc(-c2ccc(O)cc2)oc2cc(O)cc(O)c12` [APIGENIN], the permeability (Caco-2 [23]) was “impermeable”, the Drug uptake (Caco-2 [24]) was “Active” and the permeability (Caco-2 [25]) was “impermeable”.

From ChEMBL document CHEMBL3120128, “Evaluation of intestinal permeability of vicenin-2 and lychnopholic acid from Lychnophora salicifolia (Brazilian arnicão) using Caco-2 cells” (J Nat Prod, 2014)
